Screens (PubChem)
Shown are actives, neighbours in structure and some others; about 2.8% of the full set was active somewhere.
ARFGAP1 inh = rat ARFGAP1 inhibition; Arfgap1-stimulated ARF1 GTP hydrolysis, GDP FP detection; inhibition, % at 16.5 µM; actives 0.26% (n = 360,000); AID 651572;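 active = inhibition above a per-plate limit, mean inhibition of low control wells plus 3 SD, cut at about 25% in these data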;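 note: 0% = DMSO wells with enzyme and 100% = wells lacking Arfgap1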
Target sequence (Q62848 1-136 limits assumed): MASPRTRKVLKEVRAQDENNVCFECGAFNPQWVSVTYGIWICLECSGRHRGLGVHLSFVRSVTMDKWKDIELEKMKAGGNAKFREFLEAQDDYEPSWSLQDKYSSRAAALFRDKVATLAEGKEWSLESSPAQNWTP
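Material: rat Arfgap1 catalytic domain, aa 1-136; also added: human ARF1(Δ1-17)-GTP substrate; compound dosing: one concentration, 16.5 µM, DMSO 1.26%; incubation: GTP hydrolysis reaction 2 h at 25 °C; measured by: Tracer-displacement fluorescence polarization with EDTA stop, 620/688 nm; evaluation: % inhibition from polarization; repeats: one replicate per compound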
pPAFAH FP inh = pPAFAH (human) enzyme inhibition. Q13093. actives 1.5% (n = 330,000). inhibition, % at 3.39 µM. AID 463082. recombinant pPAFAH, FP-rhodamine probe fluorescence polarization;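 active = inhibition above the mean inhibition across the screen plus 3 SD, cut at about 25% in these data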;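 note: inhibitors block binding of the rhodamine activity-based probe so polarization drops; 0% = enzyme with DMSO and 100% = wells lacking pPAFAH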
Target sequence (Q13093 whole entry, looked up): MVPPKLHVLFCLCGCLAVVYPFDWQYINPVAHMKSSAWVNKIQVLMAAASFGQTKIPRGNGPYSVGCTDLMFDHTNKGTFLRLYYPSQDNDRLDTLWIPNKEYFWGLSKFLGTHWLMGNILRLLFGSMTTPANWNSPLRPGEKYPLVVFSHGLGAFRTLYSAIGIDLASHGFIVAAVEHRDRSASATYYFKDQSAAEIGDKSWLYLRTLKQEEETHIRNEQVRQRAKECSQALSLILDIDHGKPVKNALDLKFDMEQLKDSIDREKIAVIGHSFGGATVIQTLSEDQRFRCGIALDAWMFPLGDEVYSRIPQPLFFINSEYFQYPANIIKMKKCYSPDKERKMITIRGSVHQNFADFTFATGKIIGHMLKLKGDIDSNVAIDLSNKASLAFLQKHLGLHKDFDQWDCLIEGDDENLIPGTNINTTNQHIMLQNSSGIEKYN
PAFAH2 inh = inhibitors of human PAFAH2; actives 0.99% (n = 340,000); inhibition, % at 3.39 µM; AID 492956; Q99487; recombinant PAFAH2, FP-rhodamine activity probe, fluorescence polarization;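 active = inhibition above the mean over all tested compounds plus 3 SD, cut at about 30% in these data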;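 note: inhibitors block probe labeling of enzyme so polarization drops; 0% = enzyme with DMSO and 100% = wells lacking PAFAH2 protein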
ASAP1 GAP inh = ASAP1 ArfGAP inhibition; Q9ULH1; inhibition, % at 16.5 µM; actives 0.19% (n = 360,000); ASAP1-stimulated ARF1 GTP hydrolysis, GDP FP detection; in the data active = inhibition above about 25%;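 note: 0% = vehicle with enzyme and substrate and 100% = no enzyme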
PAFAH1B2 FP inh = PAFAH1B2 (human) inhibition | inhibition, % at 3.39 µM | AID 492953 | recombinant PAFAH1B2, FP-rhodamine activity probe, fluorescence polarization | actives 1.2% (n = 340,000);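 active = inhibition above the mean of all tested compounds plus 3 SD, cut at about 24% in these data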;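 note: 0% = enzyme with DMSO and 100% = wells lacking PAFAH1B2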
PAFAH1B3 FP inh = inhibitors of human PAFAH1B3; recombinant PAFAH1B3, FP-rhodamine probe, fluorescence polarization; inhibition, % at 3.39 µM; actives 0.28% (n = 340,000); AID 492972;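 active = inhibition above the screen-wide average of all tested compounds plus 3 SD, cut at about 25% in these data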;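 note: 0% = enzyme with DMSO only and 100% = wells lacking PAFAH1B3 protein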
PAFAH2 FP conf = PAFAH2 (human) inhibition, confirmed; recombinant PAFAH2, FP-rhodamine activity probe, fluorescence polarization; inhibition, % at 3.39 µM; actives 65% (n = 2,300); shares compounds with PAFAH2 inh;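 active = mean inhibition over three repeats above a set limit taken from the earlier primary screen, cut at about 30% in these data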;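 note: inhibitor blocks binding of rhodamine activity probe so polarization falls; 0% = enzyme with DMSO and 100% = wells lacking PAFAH2 protein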
Starred values were filed as active, the others as inactive; . = no result shown.

SMILES	ARFGAP1 inh	pPAFAH FP inh	PAFAH2 inh	ASAP1 GAP inh	PAFAH1B2 FP inh	PAFAH1B3 FP inh	PAFAH2 FP conf
CC1CCc2sc(C(=O)OCC(=O)NCc3ccc(F)cc3)cc2C1 (centres undefined)	-5	-1	46*	4	0	9	40*
Cc1c(C(=O)Nc2nnc(C3CC3)s2)oc2ccccc12	6	3	4	-1	5	-1	.
Cc1c(N=Nc2c(-c3ccc([N+](=O)[O-])cc3)[nH]n(C(N)=S)c2=O)cccc1[N+](=O)[O-]	3	.	55*	1	15	15	36*
Cc1cc(C)n2nc(C(=O)OC(C)C(=O)c3ccccc3)nc2n1 (centres undefined)	-9	8	9	-8	1	8	.
Cc1cc(C(=O)OCC(=O)Nc2ccc(F)cc2)c(C)o1	0	7	79*	-1	1	6	78*
COc1ccccc1C(=O)NC(=O)COC(=O)CCNS(=O)(=O)c1ccccc1	0	13	6	14	5	8	.
Nc1[nH]n(-c2ccccc2)c(=O)c1N=Nc1ccc2ncsc2c1	14	16	8	25	6	3	.
O=C(COC(=O)c1ccc(Cl)s1)c1cc2ccccc2o1	-7	21	38*	-8	2	-1	17
Cn1nc(C(C)(C)C)cc1NC(=O)C1(C)CCN1C(=O)CC(c1ccccc1)c1ccccc1 (centres undefined)	0	.	.	-2	.	.	.
CC1=C(C#N)C(=O)NC(=O)/C1=C\c1ccc(-c2cc(C)c(C)cc2[N+](=O)[O-])o1	-8	.	32*	1	24	17	14
O=C(COC(=O)c1ccc2ncsc2c1)Nc1ccccc1Cl	10	-2	59*	0	3	10	44*
COc1ccc(S(=O)(=O)N2CCCCCC2)cc1NC(=O)c1c2c(nc3ccccc13)CCN(Cc1ccccc1)C2	11	10	10	3	-2	-4	.
C=CCSC1=N/C(=C\c2cc(OCC)c(OC(C)=O)c([N+](=O)[O-])c2)C(=O)S1	-16	10	60*	-9	15	8	65*
C=CCOc1ccc(/C=C/C(=O)OCC(=O)NC2CCCCCCC2)cc1	-7	-3	67*	-12	2	6	72*
O=C(COC(=O)c1ccc(Cl)cc1)NC1CCCCCC1	-1	9	78*	-15	4	4	79*
O=C(COC(=O)c1ccc(F)cc1F)NCCC1=CCCCC1	-20	17	47*	-12	3	8	31*
O=C1OC(c2ccccc2)Sc2ccccc21 (centres undefined)	-2	.	81*	-5	5	2	85*
Cc1ccccc1N1CCN(C2=NC(=O)/C(=C\c3cccs3)S2)CC1	2	20	41*	-7	1	6	31*
C[C@H](CO)N1C[C@H](C)[C@@H](CN(C)C(=O)Nc2ccc(C(F)(F)F)cc2)Oc2ccc(NC(=O)C3CCCCC3)cc2C1=O	-1	-1	0	14	3	9	.
O=C(COC(=O)CC1CCCC1)Nc1cccc(F)c1	-3	21	81*	-11	-4	-1	81*
Cc1ccc(C(=O)OCC(=O)Nc2ccc3c(c2)OCCO3)cc1C	17	.	58*	6	0	-2	52*
COc1cc(S(=O)(=O)N2CCOCC2)ccc1NC(=O)COC(=O)C12CC3CC(CC(C3)C1)C2	8	2	3	-8	1	5	.
O=C(O/N=C/c1cccc([N+](=O)[O-])c1)C1CC1	-1	22	92*	0	9	6	78*
c1ccc2c(-c3ccc4nncn4c3)cncc2c1	-7	.	.	-1	.	.	.
Cc1ccc(C(=O)ON=C2CCN(S(=O)(=O)c3ccccc3)CC2)cc1	7	14	90*	-9	1	3	89*
SMILES	ARFGAP1 inh	pPAFAH FP inh	PAFAH2 inh	ASAP1 GAP inh	PAFAH1B2 FP inh	PAFAH1B3 FP inh	PAFAH2 FP conf
Cc1ccc(S(=O)(=O)N2C[C@H]3C(=O)C[C@@H](c4ccc(Cl)cc4)N(S(=O)(=O)c4ccccc4C)[C@H]3C[C@H]2c2cccc(Cl)c2)cc1	6	.	.	4	.	.	.
COc1ccc(OC)c(/C=C/C(=O)OCC(=O)Nc2cccc(C(C)=O)c2)c1	-2	-2	68*	-2	0	-8	62*
CCOc1ccc(NC(=O)COC(=O)C2CC2C)cc1 (centres undefined)	-15	12	60*	11	3	5	47*
Cc1[nH]n(-c2ccccc2)c(=O)c1N=Nc1ccc2c(c1)OCCO2	-10	4	13	1	5	10	.
O=C(NNC1OC(CO)C(O)C(O)C1O)c1cccnc1 (centres undefined)	0	3	-2	-9	3	4	.
Cc1ccc(C(=O)Oc2oc(-c3ccco3)nc2C=Nc2ccc(Cl)cc2)cc1	2	10	41*	5	-1	-3	21
CC1CCC(NC(=O)C2CCN(C(=O)Nc3ccccc3)CC2)CC1 (centres undefined)	-15	-2	-4	13	8	4	.
Cc1ccc(S(=O)(=O)N2CCN(C(=O)CN3C(=O)c4ccc([N+](=O)[O-])cc4C3=O)CC2)cc1C	-2	0	5	-12	7	-1	.
CC(C)CNC1=CC(=O)CC(c2ccco2)C1 (centres undefined)	-15	10	18	-4	5	3	.
CCN1C(=O)/C(=C\c2ccc(-c3cccc(C(=O)OC)c3)o2)SC1=Nc1ccc(C(=O)O)cc1	0	5	.	-1	.	.	.
CCc1cccc(CC)c1NC(=O)COC(=O)CC1c2ccccc2CCN1S(=O)(=O)c1ccccc1 (centres undefined)	-1	23	35*	4	3	0	21
COc1ccc(NC(=O)/C(Cl)=C(/Cl)S(=O)(=O)Cc2ccccc2)cn1	16	.	41*	11	8	0	19
CC1=C(C(=O)N(C(C)C)C(C)C)CC(CC(=O)NC2CC2)C(=O)N1Cc1ccccc1 (centres undefined)	-7	.	.	2	.	.	.
O=C(COC(=O)c1ccc(CO)cc1)Nc1ccc2ccccc2c1	-1	-6	80*	-5	0	-1	71*
COc1cc(/C=C2\CCCc3c2nc2ccccc2c3C(=O)O)cc(Br)c1O	2	12	6	10	2	12	.
O=C(c1cc(-c2cccc(Cl)c2)nc2ccccc12)N1CCN(c2ccccn2)CC1	2	5	4	-7	-4	1	.
O=C(NNC(=O)c1ccccc1Cl)c1cccs1	-11	-2	-1	-4	2	7	.
CCCN(C(=O)COC(=O)CSc1ccc([N+](=O)[O-])cc1)C1CCS(=O)(=O)C1 (centres undefined)	-3	5	8	6	9	0	.
